Source: PubChem BioAssay (Broad Institute)
PDI turbidity: inhibitors of human PDI, primary screen, biochemical, turbidity, single point, plate reader. Protein disulfide-isomerase (Homo sapiens), P07237. PDI insulin aggregation turbidity, A650, 90 min. inhibition, % at 10 µM. 350,000 tested, 0.052% active. AID 588391, 2011;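 active = mean inhibition across replicates of 30% or more, whatever share of single replicates reach that level; inconclusive = mean inhibition below 30% while every single replicate reaches 30%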
Target sequence (P07237 whole entry, looked up): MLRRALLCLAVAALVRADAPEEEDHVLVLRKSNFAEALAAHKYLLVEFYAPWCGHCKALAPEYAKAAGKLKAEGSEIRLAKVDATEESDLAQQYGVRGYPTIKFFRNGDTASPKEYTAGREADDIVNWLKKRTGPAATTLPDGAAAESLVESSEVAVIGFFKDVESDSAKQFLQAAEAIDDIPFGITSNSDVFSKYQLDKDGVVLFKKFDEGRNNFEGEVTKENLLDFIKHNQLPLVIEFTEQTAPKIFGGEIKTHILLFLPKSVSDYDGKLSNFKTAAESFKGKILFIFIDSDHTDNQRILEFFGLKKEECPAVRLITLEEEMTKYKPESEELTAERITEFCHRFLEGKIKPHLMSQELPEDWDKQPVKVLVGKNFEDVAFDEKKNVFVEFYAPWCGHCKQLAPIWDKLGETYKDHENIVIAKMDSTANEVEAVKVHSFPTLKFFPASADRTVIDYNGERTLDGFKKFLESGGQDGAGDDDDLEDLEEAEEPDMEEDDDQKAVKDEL
ERp5 block: inhibitors of ERp5-driven insulin aggregation, primary screen, biochemical, turbidity, absorbance 650 nm, single point; Protein disulfide-isomerase A6 (Homo sapiens), Q15084; 90 min; AID 651711, 2012; inhibition, % at 9.99 µM; 350,000 tested, 0.05% active;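 active = mean replicate inhibition above about 25%, with every replicate also reaching it, limit read from the data, passing the limit was not always enough; inconclusive = only one of those two criteria met; inactive = neither criterion met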
C2C12 statin: suppressors of statin myotoxicity in C2C12 myotubes, primary screen, cell-based, single point, plate reader. 330,000 tested, 0.78% active. C2C12 myotubes + simvastatin, ATP luminescence, 48 h; scaled: DMSO 0, geranylgeraniol control 100. rescue of ATP level, % at 7.49 µM;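 active = mean ATP rescue above about 67%, or every replicate alone reaching that limit, limit read from the data, passing the limit was not always enough; inconclusive = no clear call, values can overlap the other calls; inactive = mean under the limit and some replicate under it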;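 also: myotubes were challenged with 10 µM simvastatin during compound exposure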
Cneo AK release: Cryptococcus neoformans cell lysis inducers, primary screen, AK release luminescence, single concentration; lysis activity, % at 15 µM; 360,000 tested, 0.2% active; C. neoformans lysis, adenylate kinase release luminescence, 4 h; normalised: neutral wells 0, clomiphene wells 100; AID 651654, 2012;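 active = mean lysis activity across replicates of at least 80%, whatever share of replicates individually reach that level; inactive = mean lysis activity below 80%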
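Schedule: static 4 h at 37 °C with compound, 1 h detection; system: C. neoformans cells; benchmarks: Clomiphene as positive control; buffer or medium: fresh YPD medium; measure: luminescence rise reflecting yeast cell lysis; measured by: luminescent adenylate kinase detection reagent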
CFTR F508del cor: F508del CFTR correction, initial screen, CFBE line, single point | CFBE cells, YFP halide quenching; stimulated with forskolin plus potentiator P3; % fluorescence drop versus neutral controls | activity (quench increase), % at 7.58 µM | 350,000 tested, 0.36% active | AID 720511, 2013;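 active = mean added fluorescence quench of at least 8% versus neutral control, with both replicates also reaching 8%; inconclusive = only one of the mean or replicate conditions met; inactive = mean below 8% and not both replicates reaching 8%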;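 also: cells transiently co-express mutant CFTR-F508del with the halide-sensitive YFP; corrector assay measuring rescue of mutant channel to the surface after 24 h compound exposure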
DENV2 CPE rescue: inhibitors of DENV2 cytopathic effect, primary screen, cell-based, plate reader, single concentration. AID 651640, 2012. CPE inhibition, % at 9.99 µM. DENV2-infected cells, cytopathic effect rescue. 350,000 tested, 1.7% active; in the data active = CPE inhibition above about 20%, passing the limit was not always enough; inconclusive = no clear call, values can overlap the other calls; tested in BHK-21 cells
A number is an active result; . = inactive; ? = inconclusive; / = no result given. An excerpt weighted towards active compounds, which were near 2.3% of everything screened.

SMILES	PDI turbidity	ERp5 block	C2C12 statin	Cneo AK release	CFTR F508del cor	DENV2 CPE rescue
Cc1nc2sc(C(c3ccccc3)N3CC(C)OC(C)C3)c(O)n2n1 (stereo not given)	.	/	.	.	/	/
CCCC#Cc1ccc([C@H]2[C@@H](CO)N3CCCCN(S(=O)(=O)c4ccccc4C)C[C@H]23)cc1	/	.	/	.	14.1	.
O=C(C[C@H]1CC[C@H]2[C@@H](COC[C@H](O)CN2Cc2cccc(Cl)c2)O1)Nc1nccs1	/	.	.	115	.	.
C/C=C/c1ccc([C@H]2[C@@H](CO)N(C(=O)C3CC3)C23CN(C(=O)NC(C)C)C3)cc1	/	.	/	/	.	105
Cc1ccc(S(=O)(=O)Nc2ccc3c(c2)CC(=O)N([C@@H](C)CO)C[C@H](C)[C@H](CN(C)C(=O)Nc2cccc4ccccc24)O3)cc1	/	.	.	.	.	.
Cc1cccc(S(=O)(=O)N2CC[C@@H]3[C@@H](CO)N(C)c4ccc(Br)cc4[C@@H]32)c1	/	.	.	.	.	.
CC(NC(=O)Nc1ccccc1O)(C(F)(F)F)C(F)(F)F	.	/	91	.	/	/
COc1ccc2c3c(n(C)c2c1)[C@@H](CO)N(C(=O)C1CCCCC1)CC31CCN(C(=O)c2ccncc2)CC1	/	.	/	/	.	42
C[C@H]1CN([C@@H](C)CO)C(=O)c2cccc(NS(=O)(=O)c3ccc(Cl)cc3)c2O[C@H]1CN(C)C(=O)Nc1ccc(F)cc1	/	.	.	.	.	.
COc1ccc(NC(=O)Nc2ccc3c(c2)C(=O)N([C@@H](C)CO)C[C@H](C)[C@H](CN(C)C(=O)Nc2ccc4c(c2)OCO4)OCCCC[C@@H](C)O3)cc1	/	.	/	.	.	.
C[C@H]1CCCCO[C@H](CN(C)C(=O)Nc2ccc3c(c2)OCO3)[C@@H](C)CN([C@@H](C)CO)C(=O)c2cc(NC(=O)NC3CCCCC3)ccc2O1	/	/	/	.	.	85
CN1c2ccc(Br)cc2[C@@H]2[C@@H](CCN2S(=O)(=O)c2ccccc2)[C@H]1CO	/	.	.	.	.	116.3
C[C@@H]1CN([C@H](C)CO)C(=O)Cc2cc(NC(=O)Nc3ccccc3)ccc2O[C@@H]1CN(C)Cc1ccc(Cl)c(Cl)c1	/	.	.	.	.	.
Cc1noc(C)c1NC(=O)Nc1ccc2c(c1)CC(=O)N([C@H](C)CO)C[C@H](C)[C@H](CN(C)C(=O)Nc1ccccc1)O2	/	.	.	.	.	20
CCNC(=O)[C@@H]1[C@@H](CO)[C@@H]2Cn3c(ccc(-c4ccncc4)c3=O)[C@@H]2N1Cc1ccc2c(c1)OCO2	/	.	.	.	.	.
CC1(C)CC(NC(=O)COc2ccccc2Cl)CC(C)(C)N1	.	.	.	.	.	32.5
O=C(Nc1ccccc1)N1C[C@@H]2[C@H](c3ccccc31)[C@@H](CO)N2Cc1ccccc1	/	.	.	.	.	45.3
COc1cc(CN2CC3(CN(C(=O)Nc4c(C)noc4C)C3)c3c(n(C)c4cc(OC)ccc34)[C@H]2CO)cc(OC)c1	/	.	/	/	.	.
C=C(C)COc1ccc2oc(C)c(C(=O)OCCOC)c2c1	.	/	105.9	.	/	/
CCCC#Cc1ccc2c(c1)O[C@H](CN(C)C(=O)c1ccccn1)[C@H](C)CN([C@H](C)CO)S2(=O)=O	/	.	.	.	.	.
CC(=O)Nc1nc2n(n1)C(c1ccccc1)C=C(c1ccccc1)N2 (stereo not given)	.	/	.	.	/	/
CCNC(=O)C[C@H]1CC[C@@H](NC(=O)NC2CCCCC2)[C@H](CO)O1	/	.	.	97.0	.	.
COc1ccc(-n2c(SCC(=O)N3CCOCC3)nc(O)cc2=O)cc1	.	.	.	.	.	.
C[C@H](CO)N1C[C@H](C)[C@H](CN(C)CC2CCCCC2)OCCCC[C@H](C)Oc2ccc(NC(=O)C3CCCCC3)cc2C1=O	/	.	/	.	.	23
O=C(Nc1ccc(Cl)c(Cl)c1)N[C@H]1CC[C@@H](CCn2cc(C3CC3)nn2)O[C@H]1CO	/	.	.	.	.	.
